The source of these data is ChEMBL document CHEMBL4513216, “Probing the Open Global Health Chemical Diversity Library for Multistage-Active Starting Points for Next-Generation Antimalarials” (ACS Infect Dis, 2020).

The series can be described thus: Toxicity liver stage against HepG2, at 10uM. Type of series: cell-based. Set-up: test concentration 10 uM, cell line HepG2-A16-CD81EGFP. Conditions: human, HepG2-A16-CD81EGFP cells; read-out: INHIBITION
Put shortly:
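Uninfected HepG2-A16-CD81EGFP cells, 3 × 10^3 per well, 1536-well, plated on prespotted compound at 10 μM final, parasite-free screening media added to match infected plates; puromycin 10 μM positive, DMSO 0.5% negative; run in parallel with 48 h PbLuc assay at 37 °C, 5% CO2; viability by CellTiter-Glo luminescence, normalized to controls.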
Take `O=C(CN1CCCC1)Nc1c2c(cc3c1CCC3)CCC2`: the cytotoxicity at 10 µM was -2.1%.

Regarding `CC(C)c1nc(CSc2nnc(C3CC3)n2CC(N)=O)no1`, the cytotoxicity at 10 µM is -147%.

As for `O=C1C[C@@H]2CCN(Cc3ccccc3)C[C@@H]2CCN1C1CCCCC1`, the cytotoxicity at 10 µM came out at 5.17%. As for `CC(C)(C)C(=O)N1CC[C@H]2NC(=O)N(c3ccc(F)cc3)C(=O)[C@H]21`, the cytotoxicity at 10 µM is -1.72%.

`CCN(CC)S(=O)(=O)c1ccc2c(c1)N(Cc1cccnc1)C(=O)CS2`: the cytotoxicity at 10 µM was 1.82%. As for `O=C(Cn1cccn1)N1CCC(c2nnc(C(F)(F)F)o2)CC1`, the figure is -10.8%; as for `Cc1nc(N2CCCC2)nc(C)c1NS(=O)(=O)c1ccccc1F`, -3.92%; as for `Cc1ccccc1C(=O)N1CCC2(CCC(C(=O)NCC3CC3)O2)CC1` (stereo unspecified), -3.28%. Consider `CCn1nnc2c1CCN(S(C)(=O)=O)C2COCc1ccccc1` (stereo unspecified), for which the cytotoxicity at 10 µM stood at 0.196%. For `CC(C)CC(=O)N1CCCn2cnc(CNS(C)(=O)=O)c2C1`, the cytotoxicity at 10 µM is -1.22%.

As to `CC(=O)N1CCN(C(=O)NC(C)C)CC2(CC(=O)N(C)C2)C1` (stereo unspecified), the cytotoxicity at 10 µM is -4.13%. Turning to `COCC1CC2(CCN(C(=O)c3oc4ccccc4c3C)CC2)CO1` (stereo unspecified), the cytotoxicity at 10 µM is -141%. For `CCOc1cc(=O)n2c(c1C(=O)OCc1ccc(F)cc1)CCCC2`, the cytotoxicity at 10 µM is 3.51%. For `CCN(CC)C(=O)c1ccn(COc2ccc(F)cc2F)n1`, the cytotoxicity at 10 µM worked out at 7.61%. As for `CCCc1nc(N2CCSCC2)c2c(n1)c(C)nn2CC`, the cytotoxicity at 10 µM was 8.05%.

As to `CCn1ccc(NS(=O)(=O)c2cccc(CSC)c2)n1`, the cytotoxicity at 10 µM came out at 10.4%.

With `Cc1ccc(CNc2cc(C(=O)N3CCOCC3)nc(C)n2)cc1`, the cytotoxicity at 10 µM is -1.61%.

With `Cn1ccc(C(=O)N2CCC(c3cc(CCO)n(C)n3)C2)n1` (stereo unspecified), the cytotoxicity at 10 µM was -3.69%.

Regarding `Cc1ncsc1C(=O)N1CCC(c2ccc3c(NC(C)C)n[nH]c3n2)C1` (stereo unspecified), the cytotoxicity at 10 µM is 4.42%. Regarding `CC(=O)N1CC(C(=O)N2CCCC(Cn3ccnc3C)C2)C1` (stereo unspecified), the cytotoxicity at 10 µM is 1.27%. As for `CNc1cc(C2CN(Cc3coc(C)n3)CCO2)nc(C)n1` (stereo unspecified), the cytotoxicity at 10 µM is -11.1%. With `O=C(N[C@@H]1CCC[C@@H](N2CCOCC2)[C@@H]1O)c1cc2ccccc2[nH]1`, the cytotoxicity at 10 µM is -26.9%. For `CC(C)(C)CC(=O)N1CCC(c2nn(CCN)c3nccnc23)C1` (stereo unspecified), the cytotoxicity at 10 µM was -20.9%.

Turning to `CN(C)C(=O)c1cccc(NC(=O)Cc2cc(F)ccc2F)n1`, the cytotoxicity at 10 µM is -2.64%.

Consider `CCCn1c(NC(=O)CNC(=O)OCC)nc2ccccc21`, for which the cytotoxicity at 10 µM is -4.41%.

`CC(=O)N1CCN(c2ccccc2CNc2cncc(C)c2)CC1`: the cytotoxicity at 10 µM is 2.22%.

On to `CCC(CC)c1cc(C(=O)N2CCN(CC(N)=O)CC2)on1`, for which the cytotoxicity at 10 µM was -4.97%. For the molecule `OC1CCN(c2nc(-c3ccccc3)no2)CC1`, the cytotoxicity at 10 µM was -9.57%. Consider `Cn1cc(CNC2CCCOc3c(Cl)cccc32)cn1` (stereo unspecified), for which the cytotoxicity at 10 µM came to 10.7%. Turning to `CCC1(CC)CC(=O)N(CC(O)c2cc(F)ccc2F)C1=O` (stereo unspecified), the cytotoxicity at 10 µM was -4.42%. As for `CCN(CC)CCn1cc(NC(=O)c2ccccc2OC)cn1`, the figure is 7.04%; as for `O=S1(=O)CCC(c2nnc(-c3cnc4onc(C5CC5)c4c3)o2)C1` (stereo unspecified), 5.89%; as for `COCCCN(C)c1nc(-c2ccncc2)nc(C)c1C`, 2.8%. `NC(=O)C1CCN(c2ncccc2C(=O)N2CCc3ccccc32)C1` (stereo unspecified): the cytotoxicity at 10 µM was -5.78%. As for `O=C(CS(=O)(=O)c1cccc[n+]1[O-])NC1CCCc2ccccc21` (stereo unspecified), the figure is -3.46%.

On to `CCOc1cccc(C(C)NC(=O)N2CCC3(CC2)OCCO3)c1` (stereo unspecified), for which the cytotoxicity at 10 µM turned out to be 0.322%.

`CCN(CC)c1ncc(CNC2CCc3nc(C(C)C)nn3C2)s1` (stereo unspecified): the cytotoxicity at 10 µM worked out at 4.24%.

Turning to `Cc1cc(F)ccc1S(=O)(=O)N(C)CC(N)=O`, the cytotoxicity at 10 µM stood at 1.38%.

In the case of `CCS(=O)(=O)CC(=O)NC(c1ccccc1)C1CCCC1` (stereo unspecified), the cytotoxicity at 10 µM was -137%. Take `N#Cc1ncn(CCC(=O)Nc2ccccc2F)n1`: the cytotoxicity at 10 µM is -150%. Turning to `CN(CCN1CCOCC1)C(=O)CCc1ccc(C(F)(F)F)cc1`, the cytotoxicity at 10 µM was -1.3%.

Regarding `CN(CC(=O)NC(C)(C)C)Cc1nc(-c2ccccc2)c[nH]1`, the cytotoxicity at 10 µM was -2.23%. In the case of `O=S(=O)(CCO)Cc1ccc(OCC(F)(F)F)cc1`, the cytotoxicity at 10 µM came out at 2.23%. For the molecule `CN(c1ncnc2c1CCC2)C1CCCN(c2cccnn2)C1` (stereo unspecified), the cytotoxicity at 10 µM came to 1.72%. As for `Cc1nccc(CNC(=O)N2CCN(Cc3ccccc3)C[C@H]2C)n1`, the cytotoxicity at 10 µM is -128%. As for `CC(=O)N(CCc1ccccc1)CC(=O)NC1(C#N)CC1`, the figure is 1.09%; as for `COCCN1CCC(Nc2c(F)cc(C#N)cc2F)CC1`, -5.41%; as for `CC(C)CN(CC(O)c1ccc(F)cc1)C(=O)c1csnn1` (stereo unspecified), 2.83%.

For `C[S+]([O-])CCNC(=O)Nc1cc(F)ccc1-n1cccn1` (stereo unspecified), the cytotoxicity at 10 µM is -20.9%. For `CC(Nc1ccc(CCN2CCCCC2)cc1)C(=O)N(C)CCC#N` (stereo unspecified), the cytotoxicity at 10 µM was found to be 7.61%. Consider `O=C(CCc1ccsc1)Nc1cnccc1O`, for which the cytotoxicity at 10 µM was found to be 9.56%. Turning to `C[S+]([O-])c1nncn1CC(=O)c1cccc(Cl)c1` (stereo unspecified), the cytotoxicity at 10 µM was -1.02%.

For `Cc1cccc(NC(=O)[C@@H]2CCCN2CC(=O)N2CCCCCC2)n1`, the cytotoxicity at 10 µM was found to be 20.3%.

Take `Cc1nc(CN2CCO[C@@H]3CNCC[C@@H]3C2)cs1`: the cytotoxicity at 10 µM came to 4.47%. As to `Cc1ccc(C(=O)N2CCn3c(COCC4CC4)cnc3C2C)s1` (stereo unspecified), the cytotoxicity at 10 µM was determined as 5.14%. Take `Cc1ccc(C(F)(F)F)cc1C(=O)N[C@H]1CN(CCO)C[C@@H]1C1CC1`: the cytotoxicity at 10 µM worked out at 0.292%.

As for `COc1nccc(N2CC[C@@H](N3CCN(C)CC3)[C@H](O)C2)c1C#N`, the cytotoxicity at 10 µM is -147%. Consider `Nc1nc(CCCNC(=O)c2ccc(C3CCCNC3)cc2)cs1` (stereo unspecified), for which the cytotoxicity at 10 µM worked out at 2.77%. Regarding `O=C1NCCCC12CCN(S(=O)(=O)N1CCOCC1)C2` (stereo unspecified), the cytotoxicity at 10 µM was -1.16%. Take `Cc1nc(O)cc(C2CCN(C(=O)C(C)Cn3nc(C)nc3C)CC2)n1` (stereo unspecified): the cytotoxicity at 10 µM is -1.89%. As to `COc1cccc([C@@H]2CCN(Cc3cccc(C)n3)C[C@H]2O)c1`, the cytotoxicity at 10 µM was 2.22%. With `Cc1nc(C2CCNCC2)cc(N(C)CCc2cn[nH]c2)n1`, the cytotoxicity at 10 µM was -1.54%.

As for `COCCn1cncc1Cn1cccc(C(F)(F)F)c1=O`, the cytotoxicity at 10 µM was -19.2%.

For the molecule `COc1cccc(CN(C)C(C)c2ccco2)c1OCCn1ccnc1` (stereo unspecified), the cytotoxicity at 10 µM is -0.7%.

Consider `CN(CCCO)c1nc(-c2ccc(C(N)=O)cc2)nc2c1CCNC2`, for which the cytotoxicity at 10 µM was -2.86%.

In the case of `CCOC(=O)C1CCCN(Cc2c[nH]nc2-c2cc3ccccc3o2)C1` (stereo unspecified), the cytotoxicity at 10 µM was found to be 3.16%. As for `COc1c(C)cnc(CN(C)C(=O)c2ccc(C3CCCO3)s2)c1C` (stereo unspecified), the figure is 9.5%; as for `CCCn1c(C)c(CC(=O)NCCOC)c2c1CC(C)(C)CC2=O`, -1.01%.

Turning to `CSCCC(O)C(=O)N1CCCN(Cc2cccnc2)CC1` (stereo unspecified), the cytotoxicity at 10 µM was 8.2%.

Take `CC(Cc1cccnc1)Nc1ncnc2cccc(F)c12` (stereo unspecified): the cytotoxicity at 10 µM amounted to 26.3%. As for `Cn1ncc(C2CC(=O)NCc3nc4sccn4c32)c1C1CC1` (stereo unspecified), the cytotoxicity at 10 µM was -5.01%. With `CN1CCC(Cc2noc(-c3cn(Cc4ccc(F)cc4)nn3)n2)CC1`, the cytotoxicity at 10 µM was -4.18%.

Regarding `Cc1cc(C)n(CC2CN(CC(=O)N3CCNC3=O)CCO2)n1` (stereo unspecified), the cytotoxicity at 10 µM is -2.38%. `Cn1cnc2c1CCN(Cc1csc(Cc3ccccc3)n1)C2`: the cytotoxicity at 10 µM was -5.4%. Then `Cc1ncncc1C(=O)N1CCOC(c2nc(C(C)C)n[nH]2)C1` (stereo unspecified), with -4.98%. Take `Cc1ccc(NC2CCN(C(=O)CCCc3cccs3)CC2)nn1`: the cytotoxicity at 10 µM was -8.49%. Take `Cc1ccccc1OCC(=O)N1CCCC(CNS(C)(=O)=O)C1` (stereo unspecified): the cytotoxicity at 10 µM was determined as 2.07%. With `CCN(CC)C(=O)Cn1ccc2cc(NC(=O)C3CCCCC3)ccc21`, the cytotoxicity at 10 µM is -5.04%.

Turning to `Cc1cc(C)n(CC2CCCN2C(=O)c2cnccn2)n1` (stereo unspecified), the cytotoxicity at 10 µM came to 6.41%.

As for `c1ccc(-c2nc(CN3CCOC(Cn4cccn4)C3)no2)cc1` (stereo unspecified), the cytotoxicity at 10 µM was determined as 10.1%. Turning to `COCCc1noc(CNC2CCc3nc(C(C)C)nn3C2)n1` (stereo unspecified), the cytotoxicity at 10 µM came to 4.28%.

In the case of `O=C(N1CCOCC1)N1CCCC2(CCCNC2)C1` (stereo unspecified), the cytotoxicity at 10 µM was determined as 0.817%. For the molecule `O=C([C@H]1CC[C@@H]2[C@@H](CCN2C2CCCC2)O1)N1CCOCC1`, the cytotoxicity at 10 µM was determined as 11.5%. `Cc1cccc(CN2CCc3cc(C(=O)O)c(N(C)C)nc3CC2)n1`: the cytotoxicity at 10 µM is 3.68%. With `O=C1NCC[C@]12CN(Cc1cccnc1)C[C@H]2c1ccccc1`, the cytotoxicity at 10 µM was -137%. As to `CN(C)CCN1CCN(Cc2ccco2)Cc2cccnc21`, the cytotoxicity at 10 µM stood at 1.73%.

With `O=C1CC2(CCN(Cc3ccccn3)C2)CN1c1cncnc1` (stereo unspecified), the cytotoxicity at 10 µM was determined as 2.26%. Consider `CNC(=O)CN1CCOCC2(C1)CN(C(=O)CC(C)C)CCO2` (stereo unspecified), for which the cytotoxicity at 10 µM turned out to be 3.94%. Then `O=C1COC2(CCN(C(=O)C3CC=CC3)CC2)CN1Cc1cccnc1`, with 3.27%.

In the case of `COc1ncccc1CN1C[C@@H]2COC[C@]2(COCC(=O)N(C)C)C1`, the cytotoxicity at 10 µM turned out to be 7.81%.

As for `CC(C)Nc1nc2c(cc1C(=O)N(C)C)CCNCC2`, the cytotoxicity at 10 µM is -4.99%. On to `Cc1nc(CN2CC[C@H](OCC3CC3)[C@@H]2Cc2cccnc2)cs1`, for which the cytotoxicity at 10 µM turned out to be 0.15%. Consider `COc1cc(N2CCC3(CCN(C(=O)c4cccnc4)CC3)C2)ncn1`, for which the cytotoxicity at 10 µM is -130%. In the case of `COc1ncccc1CN1CC[C@]2(C[C@@H](OCc3ccccn3)CO2)C1`, the cytotoxicity at 10 µM is 4.96%. As for `Cc1ccc(CN2C[C@@H]3COC[C@@H](CC(=O)N4CCOCC4)[C@@H]3C2)s1`, the figure is -2.04%; as for `CN(C)C(=O)N1C[C@H]2CC[C@@H](C1)N(Cc1nnc(-c3ccccc3)o1)C2`, 4.6%.
